Source: ChEMBL document CHEMBL1143652, “Joys of molecules. 2. Endeavors in chemical biology and medicinal chemistry” (J Med Chem, 2005)
In brackets after ≈: the same amount, converted by molar mass.

Experiments:
[1] = In vitro cytotoxicity against leukemia P-388 tumor cells; type: functional, cell-based; conditions: Mus musculus, P388
Felis catus = species on record: Felis catus; assay: Inhibition of LTC4 and LTD4 production in cat lung at 5 mM; type: functional
[2] = target: Tubulin beta-4B chain (Homo sapiens) (UniProt P68371); assay: (§1) Tubulin polymerization at a concentration of 100 uM incubated for 90 minutes; type: functional
In short: (§2)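 Tubulin polymerization was read as percent polymerization, with test drug at 100 µM and a 90 min incubation.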

[3] = target: Tubulin beta-4B chain (Homo sapiens) (UniProt P68371); assay: as §1; in short: as §2
1A9 [4] = assay: Inhibition concentration against human ovarian 1A9 tumor cells; type: functional, cell-based
Protein kinase C (PKC) = assay: Inhibitory activity against protein kinase C; type: protein assay
[5] = target: cAMP-dependent protein kinase (PKA) (Homo sapiens, UniProt P22694+P17612+P22612); assay: Inhibitory constant against the protein kinase A; type: protein assay
KB 3-1 [6] = assay: Cytotoxicity against KB-31 human epidermoid cancer cells; type: functional, cell-based
KB 3-1 [7] = assay: Cytotoxicity against KB3-1 human epidermoid cancer cells; type: functional, cell-based
[8] = target: Polyunsaturated fatty acid 5-lipoxygenase (Homo sapiens) (UniProt P09917); assay: Inhibitory concentration against 5-lipoxygenase
[9] = target: T1, Mycothiol S-conjugate amidase (Mycobacterium tuberculosis, UniProt P9WJN1); assay: Inhibition of Mycobacterium tuberculosis detoxification enzyme mycothiol-S-conjugate amidase (MCA)
T1 sequence (P9WJN1 whole entry): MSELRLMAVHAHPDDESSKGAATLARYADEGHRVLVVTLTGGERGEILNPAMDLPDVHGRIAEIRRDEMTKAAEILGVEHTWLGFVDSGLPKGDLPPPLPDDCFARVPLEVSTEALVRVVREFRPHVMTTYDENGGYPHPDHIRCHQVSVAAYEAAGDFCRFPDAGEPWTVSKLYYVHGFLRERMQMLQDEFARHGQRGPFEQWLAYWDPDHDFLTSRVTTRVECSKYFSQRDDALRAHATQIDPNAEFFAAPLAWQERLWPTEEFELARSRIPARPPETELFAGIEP

Bacteria = assay: Minimum inhibitory concentration against bacterial strains; type: functional
1A9 [10] = assay: Cytotoxicity against 1A9 ovarian cancer cells; type: functional, cell-based; conditions: Homo sapiens
Staphylococcus aureus = assay: Minimum inhibitory concentration against methicillin resistant Staphylococcus aureus (MRSA); range is 3-12 ug/mL; type: functional
[11] = Antiproliferation activity against cancer cell lines by mixed-lymphocyte-reaction proliferation assay; type: functional, cell-based; conditions: Homo sapiens

Sequence of Tubulin beta-4B chain (Homo sapiens) (P68371 whole entry): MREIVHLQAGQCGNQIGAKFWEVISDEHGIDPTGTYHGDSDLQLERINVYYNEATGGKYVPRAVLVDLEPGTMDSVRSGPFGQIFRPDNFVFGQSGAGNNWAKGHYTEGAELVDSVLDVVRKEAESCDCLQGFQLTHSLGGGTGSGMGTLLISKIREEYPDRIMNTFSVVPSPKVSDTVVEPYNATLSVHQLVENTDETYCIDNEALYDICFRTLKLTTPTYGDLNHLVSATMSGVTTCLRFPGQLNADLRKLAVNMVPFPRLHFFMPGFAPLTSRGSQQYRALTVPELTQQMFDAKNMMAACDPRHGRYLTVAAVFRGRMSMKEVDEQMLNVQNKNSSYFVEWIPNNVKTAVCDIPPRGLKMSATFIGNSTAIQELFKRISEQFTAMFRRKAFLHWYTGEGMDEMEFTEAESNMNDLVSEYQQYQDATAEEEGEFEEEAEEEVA
Sequence of Polyunsaturated fatty acid 5-lipoxygenase (Homo sapiens) (P09917 whole entry): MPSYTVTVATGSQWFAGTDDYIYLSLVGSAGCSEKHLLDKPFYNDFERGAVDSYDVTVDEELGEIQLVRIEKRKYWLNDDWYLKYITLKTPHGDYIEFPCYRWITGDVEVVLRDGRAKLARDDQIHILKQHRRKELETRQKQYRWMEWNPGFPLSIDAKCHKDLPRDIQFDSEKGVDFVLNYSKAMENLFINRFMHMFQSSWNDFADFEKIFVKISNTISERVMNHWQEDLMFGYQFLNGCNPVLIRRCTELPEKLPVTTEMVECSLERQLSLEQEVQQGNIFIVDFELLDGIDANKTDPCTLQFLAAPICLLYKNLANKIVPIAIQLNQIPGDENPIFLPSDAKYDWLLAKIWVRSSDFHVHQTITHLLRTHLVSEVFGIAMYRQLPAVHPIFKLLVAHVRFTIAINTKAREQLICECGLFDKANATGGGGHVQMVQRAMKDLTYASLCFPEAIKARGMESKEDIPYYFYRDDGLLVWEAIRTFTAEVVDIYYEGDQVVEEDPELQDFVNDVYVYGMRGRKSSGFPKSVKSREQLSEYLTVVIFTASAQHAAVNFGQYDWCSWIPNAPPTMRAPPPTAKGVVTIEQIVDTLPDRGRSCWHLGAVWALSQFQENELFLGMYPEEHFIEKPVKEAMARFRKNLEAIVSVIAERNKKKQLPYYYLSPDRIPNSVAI

**Q.** For `CCOC(=O)c1c(OCC)cc(C)cc1[C@H]1[C@@H](C(C)C)CC[C@@]1(C)C(=O)OCC`, which IC50 [1] is on record?
**A.** 54.2 µM

**Q.** Which Inhibition (Felis catus) does the source give for `CCCCC/C=C\C/C=C\C/C=C\C1(/C=C\CCCC(=O)O)CC1` here?
**A.** 8%

**Q.** With `CCCOC(=O)/C1=C/[C@@H]2[C@@H](C(C)C)CC=C(C)[C@@H]2C[C@H](OC(=O)/C=C/c2cn(C)cn2)[C@]2(C)C=C[C@@]1(OC)O2` as the molecule, how does the TP [2] read?
**A.** 69%

**Q.** And the TP [3]?
**A.** 69%

**Q.** And the IC50 (1A9 [4])?
**A.** 0.003 µM

**Q.** With `O=C(N[C@@H]1CNCCC[C@H]1OC(=O)c1cc(O)c(C(=O)c2ccccc2C(=O)O)c(O)c1)c1ccc(O)cc1` as the molecule, how does the Ki (Protein kinase C (PKC)) read?
**A.** 0.64 µM

**Q.** What about the Ki [5] of the same molecule?
**A.** 0.0039 µM

**Q.** Which Inhibition (Felis catus) does the source give for `CCCCC/C=C\C1(/C=C\C2(/C=C\C3(/C=C\CCCC(=O)O)CC3)CC2)CC1` here?
**A.** 10%

**Q.** For `CC(C)=CCc1c2c(c(O)c3c1O[C@]14C(=C[C@@H]5C[C@H]1C(C)(C)OC4(CC=C(C)C)C5=O)C3=O)C=CC(C)(CCC(C)C)O2` (stereo partly drawn), which IC50 (KB 3-1 [6]) is on record?
**A.** 6.01 µM

**Q.** What about the IC50 (KB 3-1 [7]) of the same molecule?
**A.** 6.01 µM

**Q.** With `CCCCC/C=C/C\C=C/C=C/C=C/[C@@H]1C[C@H]1CCCC(=O)OC` as the molecule, how does the ID50 [8] read?
**A.** 6 µM

**Q.** Which TP [2] does the source give for `CCOC(=O)/C1=C/[C@@H]2[C@@H](C(C)C)CC=C(C)[C@@H]2C[C@H](OC(=O)/C=C/c2cn(C)cn2)[C@]2(C)C=C[C@@]1(OC)O2` here?
**A.** 46%

**Q.** What about the TP [3] of the same molecule?
**A.** 46%

**Q.** And the IC50 (1A9 [4])?
**A.** 0.002 µM

**Q.** With `CCOC(=O)/C1=C/[C@@H]2[C@@H](C(C)C)CC=C(C)[C@@H]2C[C@H](OC(=O)/C=C/c2cn(C)cn2)[C@]2(C)C=C[C@@]1(O)O2` [SARCODICTYIN B] as the molecule, how does the TP [2] read?
**A.** 71%

**Q.** What about the TP [3] of the same molecule?
**A.** 71%

**Q.** And the IC50 (1A9 [4])?
**A.** 0.002 µM

**Q.** With `COC(=O)/C1=C/[C@@H]2[C@@H](C(C)C)CC=C(C)[C@@H]2C[C@H](OC(=O)/C=C/c2cn(C)cn2)[C@]2(C)C=C[C@@]1(O)O2` [SARCODICTYIN A] as the molecule, how does the TP [2] read?
**A.** 67%

**Q.** And the TP [3]?
**A.** 67%

**Q.** What about the IC50 (1A9 [4]) of the same molecule?
**A.** 0.34 µM

**Q.** What does the source list for `O=C(NCCSSc1ccc(F)cc1)/C(Cc1cc(F)cc(F)c1)=N/O`?
**A.** IC50 [9]: 2720 µM; MIC (Bacteria): 0.46 ug m/L

**Q.** Which IC50 [1] does the source give for `Cc1cc(O)c2c(c1)[C@H]1[C@@H](C(C)C)CC[C@@]1(C)C(=O)C2=O` here?
**A.** 13.9 µM

**Q.** Which results are given for `Nc1ccc(SSCCNC(=O)/C(Cc2ccc(O)c(Cl)c2)=N/O)cc1`?
**A.** IC50 [9]: 35 µM; MIC (Bacteria): 1.23 ug m/L

**Q.** Which IC50 (1A9 [10]) does the source give for `COC1(OC)C2=C(OC(C)(C)C=C2)C(=O)[C@@H](OC(=O)C2=C[C@]3(OC)C[C@H]4C(C)(C)OC(CC=C(C)C)(C3=O)[C@]24O)[C@@H]1CC=C(C)C` here?
**A.** 9 µM

**Q.** For `O=C(NCCSSc1ccc(F)cc1)/C(Cc1cccc(Br)c1)=N/O`, which IC50 [9] is on record?
**A.** 90 µM

**Q.** What about the MIC (Bacteria) of the same molecule?
**A.** 0.11 ug m/L

**Q.** For `CO[C@@]12C=C3C(=O)O[C@]4(O[C@]35[C@@H](C1)C(C)(C)OC5(CC=C(C)C)C2=O)C(=O)C1=C(C=CC(C)(C)O1)C(=O)C4CC=C(C)C` (stereo partly drawn) [1-O-METHYLLATERIFLORONE], which IC50 (1A9 [10]) is on record?
**A.** 25 µM

**Q.** With `CNC(=O)/C1=C/[C@@H]2[C@@H](C(C)C)CC=C(C)[C@@H]2C[C@H](OC(=O)/C=C/c2cn(C)cn2)[C@]2(C)C=C[C@@]1(OC)O2` as the molecule, how does the TP [2] read?
**A.** 52%

**Q.** What about the TP [3] of the same molecule?
**A.** 52%

**Q.** And the IC50 (1A9 [4])?
**A.** 0.045 µM

**Q.** Which results are given for `CC1(C)C=Cc2cccc(/C=C(/C#N)c3ccc(O)cc3)c2O1`?
**A.** MIC (Staphylococcus aureus): 12 µg/mL (≈ 39.6 µM); MIC (Staphylococcus aureus; Staphylococcus aureus, read-out: MIC): 12 µg/mL (≈ 39.6 µM)

**Q.** With `CCCCC/C=C\C/C=C\C1(/C=C\C2(/C=C\CCCC(=O)O)CC2)CC1` as the molecule, how does the Inhibition (Felis catus) read?
**A.** 5%

**Q.** With `CCCCCCCCCC[C@H]1CC1CCCC/C=C\CC[C@@H](O)C(=O)N[C@@H](CO[C@@H]1OC(CO)[C@@H](O)[C@H](O)[C@@H]1OCC=C(C)C)[C@H](O)CCC/C=C\CCCC[C@@H]1C[C@@H]1CCCCCCCCCC` (single isomer, unassigned) as the molecule, how does the IC50 [11] read?
**A.** > 50 µM

**Q.** Which results are given for `Nc1ccc(SSCCNC(=O)/C(Cc2cccc(Br)c2)=N/O)cc1`?
**A.** IC50 [9]: 185 µM; MIC (Bacteria): 0.09 ug m/L
